Data taken from ChEMBL document CHEMBL5678814, “Novel Mps1 Kinase Inhibitors with Potent Antitumor Activity” (Mol Cancer Ther, 2016).

Columns and labels:
NCI-H2030 = assay: Antiproliferative activity against human NCI-H2030 cells assessed as cell growth inhibition incubated for 96 hrs by crystal violet staining; settings: NCI-H2030, 96 h
HeLa = assay: cells; settings: Homo sapiens, 4 h
NCI-H1650 = assay: Antiproliferative activity against human NCI-H1650 cells assessed as cell growth inhibition incubated for 96 hrs by crystal violet staining; settings: NCI-H1650, 96 h
SK-MEL-28 = assay: Antiproliferative activity against human SK-MEL-28 cells assessed as cell growth inhibition incubated for 96 hrs by crystal violet staining; settings: SK-MEL-28, 96 h
RD = assay: Antiproliferative activity against human RD cells assessed as cell growth inhibition incubated for 96 hrs by MTS assay; assay type: functional, cell-based
[1] = Cmax in male Wistar rat plasma at 0.5 mg/kg, po measured after 24 hrs by LC/-MS/MS analysis; assay type: ADME, organism-based
How it was run: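 Male Wistar rats given 0.5 mg/kg orally. Plasma collected from 8 min to 24 h, precipitated with ice-cold acetonitrile (1:5), and analysed by LC/MS-MS. Cmax and Tmax read directly from concentration–time profiles.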

[2] = Antiproliferative activity against human A2780cis cells assessed as cell growth inhibition incubated for 96 hrs by crystal violet staining
RKO [3] = assay: Antiproliferative activity against human TP53 mutant RKO cells assessed as cell growth inhibition incubated for 96 hrs by crystal violet staining
A2780 = assay: Antiproliferative activity against human A2780 cells assessed as cell growth inhibition incubated for 96 hrs by crystal violet staining; settings: A2780, 96 h
[4] = biological target: Mast/stem cell growth factor receptor Kit (Homo sapiens, UniProt P10721); assay: Binding affinity to KIT (unknown origin) assessed as dissociation constant
Mast/stem cell growth factor receptor Kit, sequence (P10721 whole entry): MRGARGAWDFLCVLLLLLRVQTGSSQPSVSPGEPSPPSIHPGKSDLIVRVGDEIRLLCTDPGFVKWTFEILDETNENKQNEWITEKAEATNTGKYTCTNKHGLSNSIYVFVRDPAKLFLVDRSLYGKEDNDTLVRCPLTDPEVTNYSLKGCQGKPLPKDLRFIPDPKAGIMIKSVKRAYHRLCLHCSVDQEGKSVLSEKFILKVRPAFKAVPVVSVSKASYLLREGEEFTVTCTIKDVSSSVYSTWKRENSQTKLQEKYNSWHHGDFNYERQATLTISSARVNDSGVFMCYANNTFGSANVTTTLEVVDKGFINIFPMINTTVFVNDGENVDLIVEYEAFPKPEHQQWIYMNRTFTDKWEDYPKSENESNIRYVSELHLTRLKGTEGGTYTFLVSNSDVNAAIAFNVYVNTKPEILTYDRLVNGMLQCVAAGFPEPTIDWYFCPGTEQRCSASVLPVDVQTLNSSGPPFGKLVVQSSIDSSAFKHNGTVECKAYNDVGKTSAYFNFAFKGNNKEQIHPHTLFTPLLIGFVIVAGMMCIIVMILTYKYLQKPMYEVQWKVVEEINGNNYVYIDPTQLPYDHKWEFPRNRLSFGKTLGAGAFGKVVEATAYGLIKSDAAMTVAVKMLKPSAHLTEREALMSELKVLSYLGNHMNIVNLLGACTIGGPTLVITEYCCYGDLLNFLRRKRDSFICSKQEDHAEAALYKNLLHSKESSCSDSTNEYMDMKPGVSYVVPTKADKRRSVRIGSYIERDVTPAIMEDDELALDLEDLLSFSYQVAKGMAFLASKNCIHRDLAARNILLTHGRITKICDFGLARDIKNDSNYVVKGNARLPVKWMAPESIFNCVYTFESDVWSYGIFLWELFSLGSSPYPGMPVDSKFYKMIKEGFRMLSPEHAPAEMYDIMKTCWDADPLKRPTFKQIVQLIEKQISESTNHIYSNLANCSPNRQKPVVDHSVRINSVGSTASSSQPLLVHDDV

RPMI-2650 = assay: Antiproliferative activity against human RPMI-2650 cells assessed as cell growth inhibition incubated for 96 hrs by crystal violet staining; settings: RPMI-2650, 96 h
[5] = Tmax in female NMRI mouse plasma at 1 mg/kg, po measured after 24 hrs by LC/-MS/MS analysis
NCI-H460 = assay: Antiproliferative activity against human NCI-H460 cells assessed as cell growth inhibition incubated for 96 hrs by crystal violet staining; settings: NCI-H460, 96 h
JJN-3 = assay: Antiproliferative activity against human JJN-3 cells assessed as cell growth inhibition incubated for 96 hrs by crystal violet staining; settings: JJN-3, 96 h
Caco-2 = assay: Antiproliferative activity against human Caco-2 cells assessed as cell growth inhibition incubated for 96 hrs by crystal violet staining; settings: Caco-2, 96 h
HCC70 = assay: Antiproliferative activity against human HCC70 cells assessed as cell growth inhibition incubated for 96 hrs by MTS assay; assay type: functional, cell-based; settings: HCC70, 96 h
OVCAR-8 = assay: Antiproliferative activity against human OVCAR-8 cells assessed as cell growth inhibition incubated for 96 hrs by crystal violet staining; settings: OVCAR-8, 96 h
[6] = biological target: Mitogen-activated protein kinase kinase kinase kinase 1 (Homo sapiens, UniProt Q92918); assay: Binding affinity to HPK1 (unknown origin) assessed as dissociation constant
Mitogen-activated protein kinase kinase kinase kinase 1, sequence (Q92918 whole entry): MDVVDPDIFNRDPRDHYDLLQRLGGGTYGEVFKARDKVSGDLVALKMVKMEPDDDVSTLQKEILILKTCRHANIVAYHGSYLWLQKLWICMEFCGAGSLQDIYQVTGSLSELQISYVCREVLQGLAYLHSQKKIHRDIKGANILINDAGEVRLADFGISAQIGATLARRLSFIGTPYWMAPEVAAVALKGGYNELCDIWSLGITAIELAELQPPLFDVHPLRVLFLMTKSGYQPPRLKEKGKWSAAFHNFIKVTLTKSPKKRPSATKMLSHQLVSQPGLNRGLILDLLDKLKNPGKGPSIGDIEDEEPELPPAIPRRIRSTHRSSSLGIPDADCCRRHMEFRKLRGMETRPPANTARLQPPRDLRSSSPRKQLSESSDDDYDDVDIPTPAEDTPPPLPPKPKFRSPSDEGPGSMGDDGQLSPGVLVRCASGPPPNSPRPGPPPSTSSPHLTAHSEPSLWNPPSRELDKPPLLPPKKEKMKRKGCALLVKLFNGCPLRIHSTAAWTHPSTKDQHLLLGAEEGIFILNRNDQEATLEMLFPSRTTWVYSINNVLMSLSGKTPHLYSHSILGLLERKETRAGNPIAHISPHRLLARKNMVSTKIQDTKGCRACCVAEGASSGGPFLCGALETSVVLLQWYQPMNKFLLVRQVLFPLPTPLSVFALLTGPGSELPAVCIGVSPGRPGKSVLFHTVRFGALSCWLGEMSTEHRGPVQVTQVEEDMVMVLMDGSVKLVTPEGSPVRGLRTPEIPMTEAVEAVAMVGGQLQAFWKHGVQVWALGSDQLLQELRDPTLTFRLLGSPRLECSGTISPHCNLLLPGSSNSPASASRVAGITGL

HT-29 = assay: Antiproliferative activity against human HT-29 cells assessed as cell growth inhibition incubated for 96 hrs by crystal violet staining; settings: HT-29, 96 h
[7] = Antiproliferative activity against human OUMS-23 cells assessed as cell growth inhibition incubated for 96 hrs by crystal violet staining; settings: OUMS-23, 96 h
MDA-MB-231 = assay: Antiproliferative activity against human MDA-MB-231 cells assessed as cell growth inhibition incubated for 96 hrs by MTS assay; assay type: functional, cell-based; settings: MDA-MB-231, 96 h
IGROV-1 = assay: Antiproliferative activity against human IGROV-1 cells assessed as cell growth inhibition incubated for 96 hrs by crystal violet staining; settings: IGROV-1, 96 h
HCT-116 [8] = assay: Antiproliferative activity against human HCT-116 cells assessed as cell growth inhibition incubated for 96 hrs by crystal violet staining; settings: HCT-116, 96 h
HCT-116 [9] = assay: Antiproliferative activity against human TP53 mutant HCT-116 cells assessed as cell growth inhibition incubated for 96 hrs by crystal violet staining; settings: HCT-116, 96 h
[10] = Oral bioavailability in male Wistar rat plasma at 0.5 mg/kg measured after 24 hrs by LC/-MS/MS analysis; assay type: ADME, organism-based
[11] = biological target: Mitogen-activated protein kinase 10 (Homo sapiens, UniProt P53779); assay: Binding affinity to JNK3 (unknown origin) assessed as dissociation constant
Mitogen-activated protein kinase 10, sequence (P53779 whole entry): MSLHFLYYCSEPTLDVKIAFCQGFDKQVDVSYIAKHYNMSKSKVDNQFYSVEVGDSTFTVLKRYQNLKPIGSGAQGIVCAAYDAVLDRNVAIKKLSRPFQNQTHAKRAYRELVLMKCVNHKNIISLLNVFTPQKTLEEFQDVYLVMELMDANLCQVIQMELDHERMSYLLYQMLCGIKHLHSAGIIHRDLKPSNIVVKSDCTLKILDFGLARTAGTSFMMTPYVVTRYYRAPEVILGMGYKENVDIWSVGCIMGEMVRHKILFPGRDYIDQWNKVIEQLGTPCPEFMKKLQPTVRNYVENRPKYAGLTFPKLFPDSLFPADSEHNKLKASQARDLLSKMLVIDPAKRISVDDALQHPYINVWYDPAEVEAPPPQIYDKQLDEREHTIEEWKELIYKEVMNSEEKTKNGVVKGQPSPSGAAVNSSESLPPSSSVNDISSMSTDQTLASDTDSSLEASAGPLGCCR

NCI-H2452 = assay: Antiproliferative activity against human NCI-H2452 cells assessed as cell growth inhibition incubated for 96 hrs by crystal violet staining; settings: NCI-H2452, 96 h
Malme-3M = assay: Antiproliferative activity against human Malme-3M cells assessed as cell growth inhibition incubated for 96 hrs by crystal violet staining
[12] = Clearance in male Wistar rat blood at 0.5 mg/kg, iv measured after 24 hrs by LC/-MS/MS analysis; assay type: ADME, organism-based
[13] = Antitumor activity against human A2780cis cells xenografted female athymic NMRI mouse model assessed as T/C ratio at 2.5 mg/kg, po administered twice daily intermittent for 2 days on/5 days off; assay type: functional; settings: time 7 day
RKO [14] = assay: Antiproliferative activity against human TP53 wildtype RKO cells assessed as cell growth inhibition incubated for 96 hrs by crystal violet staining
KM-H2 = assay: Antiproliferative activity against human KM-H2 cells assessed as cell growth inhibition incubated for 96 hrs by MTS assay; assay type: functional, cell-based; settings: KM-H2, 96 h
SiHa = assay: Antiproliferative activity against human SiHa cells assessed as cell growth inhibition incubated for 96 hrs by crystal violet staining
NCI-H1770 = assay: Antiproliferative activity against human NCI-H1770 cells assessed as cell growth inhibition incubated for 96 hrs by crystal violet staining; settings: NCI-H1770, 96 h
[15] = biological target: Phosphatidylinositol 5-phosphate 4-kinase type-2 gamma (Homo sapiens, UniProt Q8TBX8); assay: Binding affinity to PIP5K2C (unknown origin) assessed as dissociation constant
Phosphatidylinositol 5-phosphate 4-kinase type-2 gamma, sequence (Q8TBX8 whole entry): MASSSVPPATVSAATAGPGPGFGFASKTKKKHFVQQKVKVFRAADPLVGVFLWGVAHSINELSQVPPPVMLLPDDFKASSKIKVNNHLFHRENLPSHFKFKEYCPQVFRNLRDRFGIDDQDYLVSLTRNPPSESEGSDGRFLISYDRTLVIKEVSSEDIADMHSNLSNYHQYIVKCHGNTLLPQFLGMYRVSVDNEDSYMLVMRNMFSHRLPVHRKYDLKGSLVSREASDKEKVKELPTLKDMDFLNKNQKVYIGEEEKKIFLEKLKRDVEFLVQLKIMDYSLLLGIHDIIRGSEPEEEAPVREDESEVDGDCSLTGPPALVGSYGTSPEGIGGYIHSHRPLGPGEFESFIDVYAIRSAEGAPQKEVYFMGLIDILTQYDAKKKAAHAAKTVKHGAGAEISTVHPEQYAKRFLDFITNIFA

[16] = Antiproliferative activity against human JMSU-1 cells assessed as cell growth inhibition incubated for 96 hrs by MTS assay; assay type: functional, cell-based; settings: JMSU-1, 96 h

COc1cc(S(C)(=O)=O)ccc1Nc1nc2ccc(-c3ccc(NC(=O)[C@H](C)c4ccc(F)cc4)cc3)cn2n1 [BAY-1161909]
IC50 (NCI-H2030): 700 nM
IC50 (HeLa): 56 nM
IC50 (NCI-H1650): 130 nM
IC50 (SK-MEL-28): 670 nM
IC50 (RD): 260 nM
Cmax [1]: 110 ng/mL
IC50 [2]: 60 nM
IC50 (RKO [3]): 48 nM
IC50 (A2780): 69 nM
Kd [4]: 370 nM
IC50 (RPMI-2650): 51 nM
Tmax [5]: 4 h
IC50 (NCI-H460): 110 nM
IC50 (JJN-3): 100 nM
IC50 (Caco-2): 1800 nM
IC50 (HCC70): 87 nM
IC50 (OVCAR-8): 190 nM
Kd [6]: 40000 nM
IC50 (HT-29): 100 nM
IC50 [7]: > 3000 nM
IC50 (MDA-MB-231): 110 nM
IC50 (IGROV-1): 240 nM
IC50 (HCT-116 [8]): 56 nM
IC50 (HCT-116 [9]): 59 nM
bioavailability [10]: 49%
Kd [11]: 96 nM
IC50 (NCI-H2452): 120 nM
IC50 (Malme-3M): 200 nM
clearance [12]: 3.17 mL/min/kg
T/C [13]: 0.43
IC50 (RKO [14]): 39 nM
IC50 (KM-H2): 220 nM
IC50 (SiHa): 610 nM
IC50 (NCI-H1770): 100 nM
Kd [15]: 280 nM
IC50 [16]: 89 nM
